Results: ChEMBL document CHEMBL1149773, “Synthesis, determination of the lipophilicity, anticancer and antimicrobial properties of some fused 1,2,4-triazole derivatives” (Eur J Med Chem, 2008)
Values after ≈ are worked out from the molar mass of the structure shown.

How the values were obtained:
Staphylococcus aureus [1] = assay: Antimicrobial activity against Staphylococcus aureus ATCC 25923 after 24 hrs by microdilution assay; type: functional; conditions: ATCC 25923, 24 h
Pseudomonas aeruginosa [2] = assay: Antimicrobial activity against Pseudomonas aeruginosa ATCC 27853 after 24 hrs by microdilution assay; type: functional; conditions: ATCC 27853, 24 h
Streptococcus agalactiae [3] = assay: Antimicrobial activity against Streptococcus agalactiae at 200 ug/mL by disc-diffusion method; type: functional; conditions: read-out: IZ
How it was run: (§1)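 Kirby–Bauer disc diffusion: 5 mm paper discs soaked in compound solution in DMSO (100 or 200 µg/mL; reference drugs 200 µg/mL) and laid on inoculated Mueller-Hinton agar (bacteria) or Sabouraud agar (C. albicans, Aspergillus). DMSO discs were the control. Plates ran 24 h at 35 °C. Inhibition zone diameter was scored 0–10 mm R, 11–16 mm I, 17–25 mm S; triplicate.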

Klebsiella aerogenes [4] = assay: Antimicrobial activity against Enterobacter aerogenes at 200 ug/mL by disc-diffusion method; type: functional; conditions: read-out: IZ; how it was run: as §1
Aspergillus sp. [5] = assay: Antimicrobial activity against Aspergillus sp. at 100 ug/mL by disc-diffusion method; type: functional; conditions: read-out: IZ; how it was run: as §1
Aspergillus sp. [6] = assay: Antimicrobial activity against Aspergillus sp. at 200 ug/mL by disc-diffusion method; type: functional; conditions: read-out: IZ; how it was run: as §1
Staphylococcus aureus [7] = assay: Antimicrobial activity against Staphylococcus aureus ATCC 25923 at 200 ug/mL by disc-diffusion method; type: functional; conditions: read-out: IZ; how it was run: as §1
Proteus vulgaris [8] = assay: Antimicrobial activity against Proteus vulgaris at 200 ug/mL by disc-diffusion method; type: functional; conditions: read-out: IZ; how it was run: as §1
Candida albicans [9] = assay: Antimicrobial activity against Candida albicans ATCC 10231 at 100 ug/mL by disc-diffusion method; type: functional; conditions: read-out: IZ; how it was run: as §1
Staphylococcus aureus [10] = assay: Antimicrobial activity against Staphylococcus aureus ATCC 25923 at 100 ug/mL by disc-diffusion method; type: functional; conditions: read-out: IZ; how it was run: as §1
Pseudomonas aeruginosa [11] = assay: Antimicrobial activity against Pseudomonas aeruginosa ATCC 27853 at 100 ug/mL by disc-diffusion method; type: functional; conditions: read-out: IZ; how it was run: as §1
Streptococcus agalactiae [12] = assay: Antimicrobial activity against Streptococcus agalactiae at 100 ug/mL by disc-diffusion method; type: functional; conditions: read-out: IZ; how it was run: as §1
Proteus vulgaris [13] = assay: Antimicrobial activity against Proteus vulgaris at 100 ug/mL by disc-diffusion method; type: functional; conditions: read-out: IZ; how it was run: as §1
[14] = system: Staphylococcus epidermidis; assay: Antimicrobial activity against Staphylococcus epidermidis at 200 ug/mL by disc-diffusion method; type: functional; conditions: read-out: IZ; how it was run: as §1
Streptococcus pyogenes [15] = assay: Antimicrobial activity against Streptococcus pyogenes at 200 ug/mL by disc-diffusion method; type: functional; conditions: read-out: IZ; how it was run: as §1
Klebsiella aerogenes [16] = assay: Antimicrobial activity against Enterobacter aerogenes at 100 ug/mL by disc-diffusion method; type: functional; conditions: read-out: IZ; how it was run: as §1
Escherichia coli [17] = assay: Antimicrobial activity against Escherichia coli ATCC 25922 at 100 ug/mL by disc-diffusion method; type: functional; conditions: read-out: IZ; how it was run: as §1
Klebsiella pneumoniae [18] = assay: Antimicrobial activity against Klebsiella pneumoniae at 200 ug/mL by disc-diffusion method; type: functional; conditions: read-out: IZ; how it was run: as §1
Candida albicans [19] = assay: Antimicrobial activity against Candida albicans ATCC 10231 after 24 hrs by microdilution assay; type: functional; conditions: ATCC 10231, 24 h
Pseudomonas aeruginosa [20] = assay: Antimicrobial activity against Pseudomonas aeruginosa ATCC 27853 at 200 ug/mL by disc-diffusion method; type: functional; conditions: read-out: IZ; how it was run: as §1
Escherichia coli [21] = assay: Antimicrobial activity against Escherichia coli ATCC 25922 at 200 ug/mL by disc-diffusion method; type: functional; conditions: read-out: IZ; how it was run: as §1
[22] = system: Staphylococcus epidermidis; assay: Antimicrobial activity against Staphylococcus epidermidis at 100 ug/mL by disc-diffusion method; type: functional; conditions: read-out: IZ; how it was run: as §1
[23] = Lipophilicity, log kw in dioxane aqueous system at pH 3.5; type: physicochemical; conditions: buffer
How it was run: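 RP-HPLC on an octadecyl silica column (150 × 4.6 mm, 5 µm) at 22 ± 1 °C, flow 1.0 mL min⁻¹, UV detection at 254 nm. Mobile phase was methanol, acetonitrile or dioxane with water and 0.01 M phosphate buffer pH 3.5 containing 0.05 M DEA. log k_W was extrapolated to pure water by regression.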

Streptococcus pyogenes [24] = assay: Antimicrobial activity against Streptococcus pyogenes at 100 ug/mL by disc-diffusion method; type: functional; conditions: read-out: IZ; how it was run: as §1
Candida albicans [25] = assay: Antimicrobial activity against Candida albicans ATCC 10231 at 200 ug/mL by disc-diffusion method; type: functional; conditions: read-out: IZ; how it was run: as §1
Klebsiella pneumoniae [26] = assay: Antimicrobial activity against Klebsiella pneumoniae at 100 ug/mL by disc-diffusion method; type: functional; conditions: read-out: IZ; how it was run: as §1

With `O=C(N[C@H](CO)[C@H](O)c1ccc([N+](=O)[O-])cc1)C(Cl)Cl` [CHLORAMPHENICOL] the MIC (Staphylococcus aureus [1]) was 12.4 µM (≈ 4.01 µg/mL) and the MIC (Pseudomonas aeruginosa [2]) was greater than 387 µM.
`Sc1nnc2n1CCN2c1ccc(Cl)cc1` gave a zone of inhibition at 200 µg/mL (Streptococcus agalactiae [3]) of 0 mm, a zone of inhibition at 200 µg/mL (Klebsiella aerogenes [4]) of 0 mm and a zone of inhibition at 100 µg/mL (Aspergillus sp. [5]) of 0 mm. The zone of inhibition at 200 µg/mL (Aspergillus sp. [6]) was 0 mm, the zone of inhibition at 200 µg/mL (Staphylococcus aureus [7]) was 0 mm and the zone of inhibition at 200 µg/mL (Proteus vulgaris [8]) was 0 mm. It also gave a zone of inhibition at 100 µg/mL (Candida albicans [9]) of 17 mm, a zone of inhibition at 100 µg/mL (Staphylococcus aureus [10]) of 0 mm and a zone of inhibition at 100 µg/mL (Pseudomonas aeruginosa [11]) of 0 mm. The zone of inhibition at 100 µg/mL (Streptococcus agalactiae [12]) was 0 mm, the zone of inhibition at 100 µg/mL (Proteus vulgaris [13]) was 0 mm and the zone of inhibition at 200 µg/mL [14] was 0 mm. The zone of inhibition at 200 µg/mL (Streptococcus pyogenes [15]) was 0 mm, the zone of inhibition at 100 µg/mL (Klebsiella aerogenes [16]) was 0 mm and the zone of inhibition at 100 µg/mL (Escherichia coli [17]) was 0 mm. The zone of inhibition at 200 µg/mL (Klebsiella pneumoniae [18]) was 0 mm, the MIC (Candida albicans [19]) was 30.9 µM (≈ 7.81 µg/mL) and the zone of inhibition at 200 µg/mL (Pseudomonas aeruginosa [20]) was 0 mm. For the same molecule, the zone of inhibition at 200 µg/mL (Escherichia coli [21]) was 0 mm, the zone of inhibition at 100 µg/mL [22] was 0 mm and the logKw [23] was -0.09. It also gave a zone of inhibition at 100 µg/mL (Streptococcus pyogenes [24]) of 0 mm, a zone of inhibition at 200 µg/mL (Candida albicans [25]) of 17 mm and a zone of inhibition at 100 µg/mL (Klebsiella pneumoniae [26]) of 0 mm.
